The test system of experiment [1] is MDA-MB-231. The experiment can be described thus: Growth inhibition of human MDA-MB-231 cells after 72 hrs by SRB assay. Type of experiment: functional. To be noted: MDA-MB-231, 72 h. In short, it runs like this:
(§1)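 Cells seeded at 5×10^3/well in RPMI and attached for 18 h drug-free. Samples added in DMSO/H2O 3:7 for 72 h exposure. Cells then fixed with cold TCA for 60 min at 4 °C, stained with 0.4% SRB in 1% acetic acid for 10 min, stain solubilized in Tris and read at 490 nm. GI50 from 100×[(T−T0)/(C−T0)]=50; mean of triplicates.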
For orientation: In SRB staining, fixed cells bind dye roughly in proportion to their protein.

Experiment [2] relates to HeLa. Put plainly: Induction of cell cycle arrest in human HeLa cells assessed as accumulation at G2/M phase at 1 uM after 24 hrs by propidium iodide staining-based FACS flow cytometry. In kind it is functional. In short, it runs like this: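 Mycoplasma-negative HeLa cells in DMEM with 10% heat-inactivated FCS, 2 mM L-glutamine, penicillin/streptomycin, 37 °C, 5% CO2; exposed to 1 µM for 24 h alongside untreated controls. 3–5×10^5 cells fixed overnight in 70% ethanol at 4 °C, PBS-washed, 1 h with 1 mg/mL RNase A plus 20 µg/mL propidium iodide at room temperature; flow cytometry for % G2/M; three independent experiments.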
A general note: In flow cytometry, cells or beads pass a laser one at a time.

Experiment [3] has as its system HeLa. Put plainly: Disruption of microtubule network in human HeLa cells at 1 uM after 24 hrs by DAPI staining-based confocal laser scanning microscopy relative to control. Type of experiment: cell-based. In short, it runs like this: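 HeLa cells in DMEM with 10% heat-inactivated FCS, 2 mM L-glutamine, penicillin/streptomycin, 37 °C, 5% CO2, grown on poly-L-lysine coverslips; 1 µM, 24 h. Fixed in 4% paraformaldehyde in HPEM (pH 6.6), 0.5% Triton X-100 permeabilized, anti-alpha-tubulin mouse mAb (1:150), Cy2 anti-mouse IgG, DAPI nuclei; confocal imaging versus untreated cells; at least three experiments.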

Experiment [4] concerns A549. Put plainly: Growth inhibition of human A549 cells after 72 hrs by SRB assay. Type of experiment: functional. To be noted: A549, 72 h. The essentials: as §1
The test system of experiment [5] is HT-29. Put plainly: Growth inhibition of human HT-29 cells after 72 hrs by SRB assay. In kind it is functional. Conditions: HT-29, 72 h. The essentials: as §1

GI50 and Activity data for 18 compounds are collected here from ChEMBL document CHEMBL2150917, “Lignopurines: a new family of hybrids between cyclolignans and purines. Synthesis and biological evaluation” (2012).

Active and inactive are the calls of the source. The calls are words filed in the database; no cut-off is given here.

Take `COc1cc([C@@H]2c3cc4c(cc3C=C(C=O)[C@H]2C(=O)OCCCn2cnc3c(Cl)ncnc32)OCO4)cc(OC)c1OC`: the GI50 in experiment [1] is 2400 nM; in experiment [4], 750 nM; in experiment [5], 910 nM. Besides, the outcome in experiment [2] and in experiment [3] was Active.

`CCCNCC1=Cc2cc3c(cc2[C@@H](c2cc(OC)c(OC)c(OC)c2)[C@@H]1C(=O)OCc1ccc(Cn2cnc4c(Cl)ncnc42)cc1)OCO3`: the GI50 in experiment [1] amounted to 1300 nM; in experiment [4], 580 nM; in experiment [5] it was 630 nM.

For the compound `COc1cc([C@@H]2c3cc4c(cc3[C@H](O)[C@@H](CO)[C@H]2C(=O)OCCCBr)OCO4)cc(OC)c1OC`, the GI50 was found to be 160 nM in experiment [1], 140 nM in experiment [4] and 140 nM in experiment [5].

With `COc1cc([C@@H]2c3cc4c(cc3C=C(C=O)[C@H]2C(=O)OCc2ccc(Cn3cnc5c(Cl)ncnc53)cc2)OCO4)cc(OC)c1OC`, the figures for the GI50 in experiment [1], in experiment [4] and in experiment [5] were 810 nM, 29 nM and 51 nM, respectively. In addition, the outcome in experiment [2] and in experiment [3] was Active.

For the compound `COc1cc([C@@H]2c3cc4c(cc3C=C(C=O)[C@H]2C(=O)OCCCCCCn2cnc3c(Cl)ncnc32)OCO4)cc(OC)c1OC`, the GI50 stood at 3100 nM in experiment [1], 400 nM in experiment [4] and 770 nM in experiment [5]. Further, the result in experiment [2] and in experiment [3] was Active.

Regarding `COc1cc([C@@H]2c3cc4c(cc3[C@H](O)[C@@H](CO)[C@H]2C(=O)OCCCCCCBr)OCO4)cc(OC)c1OC`, the values for the GI50 in experiment [1], in experiment [4] and in experiment [5] were 350 nM, 250 nM and 160 nM, respectively.

For the compound `COc1cc(-c2c(C(=O)OCCCn3cnc4c(Cl)ncnc43)c(C=O)cc3cc4c(cc23)OCO4)cc(OC)c1OC`, the values for the GI50 in experiment [1], in experiment [4] and in experiment [5] were 5000 nM, 2000 nM and 2100 nM, respectively. Besides, the outcome in experiment [2] and in experiment [3] was Active.

As for `CCCNCC1=Cc2cc3c(cc2[C@@H](c2cc(OC)c(OC)c(OC)c2)[C@@H]1C(=O)OCCCCCCn1cnc2c(Cl)ncnc21)OCO3`, the results for the GI50 in experiment [1], in experiment [4] and in experiment [5] were 3500 nM, 2300 nM and 2200 nM, respectively.

As for `COc1cc([C@@H]2c3cc4c(cc3C=C(C=O)[C@H]2C(=O)OCc2ccc(CBr)cc2)OCO4)cc(OC)c1OC`, the GI50 in experiment [1] was 700 nM; in experiment [4], 85 nM; in experiment [5] it was 77 nM.

With `COc1cc([C@@H]2c3cc4c(cc3C=C(C=O)[C@H]2C(=O)OCCCBr)OCO4)cc(OC)c1OC`, the GI50 came out at 130 nM in experiment [1], 190 nM in experiment [4] and 140 nM in experiment [5].

On to `COC(=O)[C@@H]1C(C=O)=Cc2cc3c(cc2[C@H]1c1cc(OC)c(OC)c(OC)c1)OCO3` [PODOPHYLLIC ALDEHYDE], for which the GI50 in experiment [1] was determined as 200 nM; in experiment [4], 60 nM; in experiment [5], 39 nM.

As for `COc1cc([C@@H]2c3cc4c(cc3[C@@H](O[C@@H]3O[C@@H]5CO[C@@H](C)O[C@H]5[C@H](O)[C@H]3O)[C@H]3COC(=O)[C@H]23)OCO4)cc(OC)c1O` [ETOPOSIDE], the GI50 in experiment [1] is 7200 nM; in experiment [4] it was 2200 nM; in experiment [5], 9400 nM.

On to `CCCNc1ncnc2c1ncn2CCCCCCOC(=O)[C@@H]1C(C=O)=Cc2cc3c(cc2[C@H]1c1cc(OC)c(OC)c(OC)c1)OCO3`, for which the results for the GI50 in experiment [1], in experiment [4] and in experiment [5] were 5100 nM, 1200 nM and 1200 nM, respectively. In addition, the result in experiment [2] and in experiment [3] was Active.

Regarding `COc1cc([C@@H]2c3cc4c(cc3C=C(C=O)[C@H]2C(=O)OCCCn2cnc3cncnc32)OCO4)cc(OC)c1OC`, the results for the GI50 in experiment [1], in experiment [4] and in experiment [5] were 7700 nM, 790 nM and 710 nM, respectively. The result in experiment [2] and in experiment [3] was Active.

For the compound `COc1cc([C@@H]2c3cc4c(cc3C=C(C=O)[C@H]2C(=O)OCCCCCCBr)OCO4)cc(OC)c1OC`, the GI50 in experiment [1] came to 1800 nM; in experiment [4], 660 nM; in experiment [5], 740 nM.

For the compound `COc1cc([C@@H]2c3cc4c(cc3C=C(C=O)[C@H]2C(=O)OCCCCCCn2cnc3cncnc32)OCO4)cc(OC)c1OC`, the GI50 in experiment [1] amounted to 2400 nM; in experiment [4], 310 nM; in experiment [5] it was 530 nM. Also, the result in experiment [2] and in experiment [3] was Active.

Consider `CCC/N=C/C1=Cc2cc3c(cc2[C@@H](c2cc(OC)c(OC)c(OC)c2)[C@@H]1C(=O)OCc1ccc(Cn2cnc4c(Cl)ncnc42)cc1)OCO3`, for which the results for the GI50 in experiment [1], in experiment [4] and in experiment [5] were 740 nM, 59 nM and 90 nM, respectively.

As to `COc1cc([C@@H]2c3cc4c(cc3C=C(C=O)[C@H]2C(=O)OCCCCCCn2cnc3ncnc(Cl)c32)OCO4)cc(OC)c1OC`, the GI50 was found to be 3700 nM in experiment [1], 1200 nM in experiment [4] and 1700 nM in experiment [5]. Also, the outcome in experiment [2] and in experiment [3] was Active.

One may read the GI50 as the concentration at which growth is held to half of that of the control. Lower therefore signals greater sensitivity of the cells.
